Converted amounts (≈) assume the structure as drawn. The source made the active and inactive calls. The rule behind the calls is not given here.
Legend:
A549 = assay: Cytotoxicity against human A549 cells by MTT assay; assay type: functional; settings: read-out: ED50 (the source's name)
Summary of the method: (§1)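 Modified MTT colorimetric assay on P-388 mouse lymphocytic leukemia, HT-29 and A549 tumor cells; read-out ED50. Mithramycin as positive control.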

RAW264.7 [1] = assay: Antiinflammatory activity in mouse RAW264.7 cells assessed as inhibition of LPS-induced iNOS expression at 10 uM by immunoblot analysis
P388 = assay: Cytotoxicity against mouse P388 cells by MTT assay; assay type: functional; settings: read-out: ED50 (the source's name); summary of the method: as §1
Human betaherpesvirus 5 = assay: Antiviral activity against HCMV infected in HEL cells assessed as inhibition of virus-induced cytopathic effect after 7 days; assay type: functional, organism-based; settings: Human betaherpesvirus 5, HEL, 168 h; for EC50: read-out: ED50 (the source's name)
Summary of the method: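 Confluent human embryonic lung (HEL) cells preincubated 1 h with or without various compound concentrations, then infected with HCMV at 1000 pfu per well. IC50 taken as concentration reducing virus-induced cytopathic effect by 50% after seven days versus untreated control.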

RAW264.7 [2] = assay: Antiinflammatory activity in mouse RAW264.7 cells assessed as inhibition of LPS-induced COX2 expression at 10 uM by immunoblot analysis; assay type: functional
Summary of the method: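 Murine RAW 264.7 macrophages cultured in DMEM with 10% heat-inactivated FBS at 37 °C, 5% CO2. Cells were stimulated with LPS with or without compound. COX-2 protein was measured by immunoblot, with β-actin as housekeeping reference, and expressed as % of LPS-stimulated control cells. Statistics: one-way ANOVA, Student–Newman–Keuls post hoc test, P<0.05.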

HT-29 = assay: Cytotoxicity against human HT-29 cells by MTT assay; assay type: functional; settings: read-out: ED50 (the source's name); summary of the method: as §1

EC50 (Human betaherpesvirus 5) | Compound | EC50 (A549) | inhibition at 10 µM (RAW264.7 [1]) | EC50 (P388) | IC50 (Human betaherpesvirus 5) | Activity (RAW264.7 [2]) | EC50 (HT-29)
 | C=C(C)[C@H]1C/C=C2/C(=O)O[C@H](C[C@@]3(C)CC(=O)[C@@H](CC(=O)C1)O3)[C@H]2O | > 20 µg/mL | 10.2% | > 20 µg/mL | 1.9 µg/mL (≈ 5.45 µM) | inactive | > 20 µg/mL
> 50 µg/mL | C=C(C)[C@H]1CCC2=C[C@@H](C[C@@]3(C)CC(=O)[C@H](CC(=O)C1)O3)OC2=O | > 20 µg/mL |  | > 20 µg/mL |  |  | > 20 µg/mL
> 50 µg/mL | C=C(C)[C@H]1C/C=C(/C(=O)OC)CC(=O)C[C@@]2(C)CC(=O)[C@H](CC(=O)C1)O2 | > 20 µg/mL |  | > 20 µg/mL |  |  | > 20 µg/mL
> 50 µg/mL | C=C(C)[C@@H]1CC(=O)C[C@]23O[C@]4(C)C[C@H]5OC(=O)[C@H]([C@H]5[C@H]4C2=O)[C@H]3C1 | > 20 µg/mL |  | > 20 µg/mL |  |  | > 20 µg/mL
> 50 µg/mL | C=C(C)[C@H]1CCC2=C[C@@H](C[C@@]3(C)CC(=O)[C@@H](CC(=O)C1)O3)OC2=O | > 20 µg/mL |  | > 20 µg/mL |  |  | > 20 µg/mL
> 50 µg/mL | C=C(C)[C@@H]1CC(=O)[C@H]2[C@H](C1)[C@@H]1C(=O)O[C@@H]3C[C@@]4(C)O[C@@H]2C(=O)[C@@H]4[C@H]13 | > 20 µg/mL |  | > 20 µg/mL |  |  | > 20 µg/mL
 | O=C(/C=C/c1ccc(O)c(O)c1)OCCc1ccccc1 [CAFFEIC ACID PHENETHYL ESTER] |  | 1.5% |  |  |  | 
> 50 µg/mL | C=C(C)[C@H]1CCC2=C[C@@H](C/C(C)=C/C(=O)[C@H](O)CC(=O)C1)OC2=O [GYROSANOLIDE D] | > 20 µg/mL |  | > 20 µg/mL |  |  | > 20 µg/mL
> 50 µg/mL | C=C(C)[C@H]1CCC2=C[C@H](C[C@@]3(C)CC(=O)[C@@H](CC(=O)C1)O3)OC2=O [GYROSANOLIDE E] | > 20 µg/mL |  | > 20 µg/mL |  |  | > 20 µg/mL
> 50 µg/mL | C=C(C)[C@@H]1CC(=O)C[C@@H]2O[C@](C)(CC2=O)C[C@@H]2C=C(C(=O)O2)[C@@H](O)C1 [GYROSANOLIDE F] | > 20 µg/mL |  | > 20 µg/mL |  |  | > 20 µg/mL
 | CO[C@H](C(=O)[C@@H](O)[C@@H](C)O)[C@@H]1Cc2cc3cc(O[C@H]4C[C@@H](O[C@@H]5C[C@@H](O)[C@H](O)[C@@H](C)O5)[C@H](O)[C@@H](C)O4)c(C)c(O)c3c(O)c2C(=O)[C@H]1O[C@H]1C[C@@H](O[C@@H]2C[C@@H](O)[C@@H](O[C@@H]3C[C@](C)(O)[C@H](O)[C@@H](C)O3)[C@@H](C)O2)[C@H](O)[C@@H](C)O1 [PLICAMYCIN] | 0.07 µg/mL (≈ 0.0645 µM) |  | 0.06 µg/mL (≈ 0.0553 µM) |  |  | 0.08 µg/mL (≈ 0.0737 µM)
> 50 µg/mL | C=C(C)[C@@H]1CC(=O)CC2=C(C1)[C@@H]1C(=O)O[C@@H]3CC(C)=C(C2=O)[C@H]13 [YONAROLIDE] | > 20 µg/mL |  | > 20 µg/mL |  |  | > 20 µg/mL

Compound | EC50 (Human betaherpesvirus 5) | EC50 (A549) | inhibition at 10 µM (RAW264.7 [1]) | EC50 (P388) | IC50 (Human betaherpesvirus 5) | Activity (RAW264.7 [2]) | EC50 (HT-29)
C=C(C)[C@H]1CC[C@]23O[C@H]2[C@@H](C[C@@]2(C)CC(=O)[C@@H](CC(=O)C1)O2)OC3=O | > 50 µg/mL | > 20 µg/mL | 47.2% | > 20 µg/mL |  | inactive | > 20 µg/mL
C=C(C)[C@@H]1CC(=O)C[C@H]2O[C@](C)(CC2=O)C[C@H]2OC(=O)[C@@]3(O[C@H]23)[C@@H](O)C1 | > 50 µg/mL | > 20 µg/mL | 56.3% | > 20 µg/mL |  | inactive | > 20 µg/mL
C=C(C)[C@H]1C/C=C2/C(=O)O[C@H](C[C@@]3(C)CC(=O)[C@H](CC(=O)C1)O3)[C@H]2O | > 50 µg/mL | > 20 µg/mL | 17.4% | > 20 µg/mL |  | inactive | > 20 µg/mL
C=C(C)[C@@H]1CC(=O)C[C@H]2O[C@](C)(CC2=O)C[C@@H](O)[C@@H]2O[C@]2(C(=O)OC)[C@@H](O)C1 [GYROSANIN A] | > 50 µg/mL | > 20 µg/mL | 66.9% | 3.6 µg/mL (≈ 9.08 µM) |  | inactive | > 20 µg/mL
C=C(C)[C@H]1C/C=C2/C(=O)O[C@H](C/C(C)=C/C(=O)[C@@H](O)CC(=O)C1)[C@H]2O [GYROSANOLIDE A] | > 50 µg/mL | > 20 µg/mL | 55.2% | > 20 µg/mL |  | inactive | > 20 µg/mL
C=C(C)[C@H]1C/C=C2/C(=O)O[C@H](C/C(C)=C\C(=O)[C@@H](O)CC(=O)C1)[C@H]2O [GYROSANOLIDE B] | > 50 µg/mL | > 20 µg/mL | 18.6% | > 20 µg/mL |  | inactive | > 20 µg/mL
C=C(C)[C@H]1C/C=C2/C(=O)O[C@H](C/C(C)=C/C(=O)[C@H](OC)CC(=O)C1)[C@H]2O [GYROSANOLIDE C] | > 50 µg/mL | > 20 µg/mL | 10.6% | > 20 µg/mL |  | inactive | > 20 µg/mL
C=C(C)[C@@H]1CC(=O)CC2=C(C1)[C@@H]1C(=O)O[C@@H]3C[C@](C)(O)[C@H](C2=O)[C@H]13 [SCABROLIDE A] | > 50 µg/mL | > 20 µg/mL |  | > 20 µg/mL |  |  | > 20 µg/mL

Source: ChEMBL document CHEMBL1157809, “Bioactive norditerpenoids from the soft coral Sinularia gyrosa” (Bioorg Med Chem, 2010)
